# Reference: article PMC9082781 (ACS infectious diseases, 2021)
# Like-named read-outs stand apart in the source and are kept apart here. Non-standard residues stand in square brackets, D forms with d. Residues, ends and D or L forms follow the SMILES beside them. No end group written: not given here. *: point of attachment. Lauroyl = CCCCCCCCCCCC(=O)*; Decanoyl = CCCCCCCCCC(=O)*; Octanoyl = CCCCCCCC(=O)*
# Tests used:
# E. coli ATCC25922 [1] = system: E. coli ATCC25922
# S. aureus V8 protease = S. aureus V8 protease (Staphylococcus aureus, UniProt P0C1U8); format: in vitro ADME; details: 10 mM PBS pH 7.4, 37 °C, 3 h and 1 day, SDS-PAGE, Coomassie
# Sequence of S. aureus V8 protease (P0C1U8 69-336): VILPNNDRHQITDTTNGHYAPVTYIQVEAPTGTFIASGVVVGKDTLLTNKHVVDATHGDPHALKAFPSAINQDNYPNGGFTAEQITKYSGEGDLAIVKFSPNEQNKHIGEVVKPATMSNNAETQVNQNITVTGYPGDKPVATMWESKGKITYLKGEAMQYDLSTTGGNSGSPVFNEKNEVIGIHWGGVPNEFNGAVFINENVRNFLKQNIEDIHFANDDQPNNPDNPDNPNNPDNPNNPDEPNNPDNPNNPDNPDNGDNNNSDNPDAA
# human red blood cells [2] = format: cell-based; details: red cells of human, 1 h
# S. aureus USA300 LAC [3] = details: for MIC SA: USA300; for Minimal inhibitory concentration (MIC): USA300, pH 7.4
# [4] = system: Klebsiella pneumonia ATCC 13883; format: cell-based, Klebsiella pneumoniae
# P. aeruginosa PAO1 [5] = format: cell-based, Pseudomonas aeruginosa
# E. coli ATCC25922 [6] = details: LL-37; ref [36]; cited from earlier work
# P. aeruginosa PAO1 [7] = details: LL-37; ref [36]; cited from earlier work
# human red blood cells [8] = details: LL-37; ref [36]; cited from earlier work
# [9] = system: Klebsiella pneumonia ATCC 13883; details: LL-37; ref [36]; cited from earlier work
# S. aureus USA300 LAC [10] = assay: Bacterial membrane permeation; format: cell-based, Staphylococcus aureus; details: 12.5 μM, 37 °C, fluorescence read every 5 min
# Procedure, shortened: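 Exponential-phase S. aureus USA300 at final OD600 ~0.1 in TSB or PBS, with propidium iodide (20 μM as added) and serially diluted peptide (12.5 μM in figure). Daptomycin and rifamycin serve as controls. Incubated at 37 °C with 100 rpm shaking in a plate reader. Fluorescence (ex 584/em 620 nm) read every 5 min for 24 cycles; average values plotted.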
# S. aureus USA300 LAC [11] = assay: Resistance development, multiple passage experiment; format: cell-based, Staphylococcus aureus; details: 14 days/passages at sub-MIC; average of three independent experiments
# HaCaT cells = format: cell-based, human
# [12] = system: MCP-1, IL-17A, IL-10, TNF-α; assay: Cytokine levels in tissues surrounding catheters; format: in vivo, mouse; details: tissue surrounding catheter, day 3 after peptide treatment
# Procedure, shortened: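 Catheter biofilm mouse model under ketamine/xylazine (100/10 mg/kg) anesthesia. Peptide 15 mg/kg injected at five sites in and around the catheter 2 h post infection. Untreated infected and uninfected-catheter groups included. Day 3: CO₂ euthanasia, peri-catheter tissue harvested and homogenized, stored at −80 °C. Cytokines quantified by individual mouse cytokine ELISA kits in duplicate with standards.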
# S. aureus USA300 LAC [13] = assay: Systemic efficacy in neutropenic murine infection model; format: in vivo, mouse; details: neutropenic mice, single dose 5 mg/kg i.p., n = 8, vs untreated
# Procedure, shortened: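 Female C57BL/6 mice, 6 weeks old, made neutropenic with cyclophosphamide (day 1 150 mg/kg, day 4 100 mg/kg). Day 5: i.p. infection with ~2×10⁶ CFU S. aureus USA300. Single i.p. peptide dose 2 h later. Spleen, liver, lung and kidney weighed, homogenized in PBS, diluted, plated on blood agar (37 °C, overnight). CFU per tissue; Mann-Whitney test.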
# C57BL/6 mice = assay: In vivo toxicity; design: species or system mouse
# fungal proteinase K = fungal proteinase K (Parengyodontium album, UniProt P06873); assay: Protease stability by SDS-PAGE, proteinase K; format: in vitro ADME; details: 10 mM PBS pH 7.4, 37 °C, 1 day, Coomassie
# Sequence of fungal proteinase K (P06873 106-384): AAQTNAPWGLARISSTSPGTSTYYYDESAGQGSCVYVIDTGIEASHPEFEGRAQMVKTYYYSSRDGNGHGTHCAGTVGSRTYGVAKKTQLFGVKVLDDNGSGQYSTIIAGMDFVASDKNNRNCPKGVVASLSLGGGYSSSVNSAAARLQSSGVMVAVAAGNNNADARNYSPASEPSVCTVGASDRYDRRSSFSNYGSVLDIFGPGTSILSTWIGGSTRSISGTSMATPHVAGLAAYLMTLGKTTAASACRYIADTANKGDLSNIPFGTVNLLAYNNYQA
molecule,measurement,setting,value
CCCCCCCCCC(=O)N[C@@H](CCCCN)C(=O)N[C@@H](CCCNC(=N)N)C(=O)N[C@H](C(=O)N[C@@H](Cc1c[nH]c2ccccc12)C(=O)N[C@@H](CCC(N)=O)C(=O)N[C@@H](CCCNC(=N)N)C(=O)N[C@H](C(=O)N[C@@H](CCCCN)C(N)=O)[C@@H](C)CC)[C@@H](C)CC [Peptide C10-KR8] (Decanoyl-KRIWQRIK-NH2),MIC EC,E. coli ATCC25922 [1],12.5 µM
same,stability to S. aureus V8 protease,S. aureus V8 protease,except for S. aureus V8 protease
same,HC50,human red blood cells [2],300 µM
same,MIC SA,S. aureus USA300 LAC [3],1.5 to 3.1 µM
same,Minimal inhibitory concentration (MIC),S. aureus USA300 LAC [3],3.1 µM
same,MIC KP,[4],50 µM
CCCCCCCCCCCC(=O)N[C@@H](CCCCN)C(=O)N[C@@H](CCCNC(=N)N)C(=O)N[C@H](C(=O)N[C@@H](Cc1c[nH]c2ccccc12)C(=O)N[C@@H](CCC(N)=O)C(=O)N[C@@H](CCCNC(=N)N)C(=O)N[C@H](C(=O)N[C@@H](CCCCN)C(=O)N[C@@H](CC(=O)O)C(=O)N[C@@H](Cc1ccccc1)C(N)=O)[C@@H](C)CC)[C@@H](C)CC [Peptide C12-KR10] (Lauroyl-KRIWQRIKDF-NH2),MIC PA,P. aeruginosa PAO1 [5],3.1 µM
same,MIC KP,[4],3.1 µM
CC[C@H](C)[C@H](NC(=O)[C@H](CCCCN)NC(=O)[C@H](CCC(=O)O)NC(=O)[C@H](CCCCN)NC(=O)[C@H](CO)NC(=O)[C@H](CCCCN)NC(=O)[C@H](CCCNC(=N)N)NC(=O)[C@H](Cc1ccccc1)NC(=O)[C@H](Cc1ccccc1)NC(=O)[C@H](CC(=O)O)NC(=O)CNC(=O)[C@H](CC(C)C)NC(=O)[C@@H](N)CC(C)C)C(=O)NCC(=O)N[C@@H](CCCCN)C(=O)N[C@@H](CCC(=O)O)C(=O)N[C@@H](Cc1ccccc1)C(=O)N[C@@H](CCCCN)C(=O)N[C@@H](CCCNC(=N)N)C(=O)N[C@H](C(=O)N[C@H](C(=O)N[C@@H](CCC(N)=O)C(=O)N[C@@H](CCCNC(=N)N)C(=O)N[C@H](C(=O)N[C@@H](CCCCN)C(=O)N[C@@H](CC(=O)O)C(=O)N[C@@H](Cc1ccccc1)C(=O)N[C@@H](CC(C)C)C(=O)N[C@@H](CCCNC(=N)N)C(=O)N[C@@H](CC(N)=O)C(=O)N[C@@H](CC(C)C)C(=O)N[C@H](C(=O)N1CCC[C@H]1C(=O)N[C@@H](CCCNC(=N)N)C(=O)N[C@H](C(=O)N[C@@H](CCC(=O)O)C(=O)N[C@@H](CO)C(=O)O)[C@@H](C)O)C(C)C)[C@@H](C)CC)C(C)C)[C@@H](C)CC [LL-37],MIC EC,E. coli ATCC25922 [6],3.1 to 6.2 µM
same,MIC PA,P. aeruginosa PAO1 [7],>50 µM
same,HC50,human red blood cells [8],170 µM
same,MIC KP,[9],6.2 µM
same,Minimal inhibitory concentration against S. aureus,S. aureus USA300 LAC [3]; 10% TSB,50 µM
same,Minimal inhibitory concentration against S. aureus,S. aureus USA300 LAC [3]; 50% TSB,>50 µM
same,Minimal inhibitory concentration against S. aureus,S. aureus USA300 LAC [3]; 100% MHB,>50 µM
same,Minimal inhibitory concentration against S. aureus,S. aureus USA300 LAC [3]; 100% TSB,>50 µM
"CO[C@H]1/C=C/O[C@@]2(C)Oc3c(C)c(O)c4c(O)c(cc(O)c4c3C2=O)NC(=O)/C(C)=C\C=C\[C@H](C)[C@H](O)[C@@H](C)[C@@H](O)[C@@H](C)[C@H](OC(C)=O)[C@@H]1C [rifamycin, reference compound]",membrane permeation (propidium iodide fluorescence),S. aureus USA300 LAC [10],unable to achieve the same effect
"CCOc1ccc2ccccc2c1C(=O)N[C@@H]1C(=O)N2[C@@H]1SC(C)(C)[C@@H]2C(=O)O [nafcillin, reference compound]",MIC increase during serial passages,S. aureus USA300 LAC [11],over 30 fold
CCCCCCCC(=O)N[C@@H](CCCCN)C(=O)N[C@@H](CCCNC(=N)N)C(=O)N[C@H](C(=O)N[C@@H](Cc1c[nH]c2ccccc12)C(=O)N[C@@H](CCC(N)=O)C(=O)N[C@@H](CCCNC(=N)N)C(=O)N[C@H](C(=O)N[C@@H](CCCCN)C(=O)N[C@@H](CC(=O)O)C(=O)N[C@@H](Cc1ccccc1)C(N)=O)[C@@H](C)CC)[C@@H](C)CC [Peptide C8-KR10] (Octanoyl-KRIWQRIKDF-NH2),relative toxicity to HaCaT cells,HaCaT cells,slightly less toxic than C8-KR10d
same,MIC EC,E. coli ATCC25922 [1],6.2 µM
same,Minimal inhibitory concentration (MIC),S. aureus USA300 LAC [3],6.2 µM
same,MIC PA,P. aeruginosa PAO1 [5],6.2 µM
same,MIC KP,[4],25 µM
CCCCCCCCCC(=O)N[C@@H](CCCCN)C(=O)N[C@@H](CCCNC(=N)N)C(=O)N[C@H](C(=O)N[C@@H](Cc1c[nH]c2ccccc12)C(=O)N[C@@H](CCC(N)=O)C(=O)N[C@@H](CCCNC(=N)N)C(=O)N[C@H](C(=O)N[C@@H](CCCCN)C(=O)N[C@@H](CC(=O)O)C(=O)N[C@@H](Cc1ccccc1)C(N)=O)[C@@H](C)CC)[C@@H](C)CC [Peptide C10-KR10] (Decanoyl-KRIWQRIKDF-NH2),MIC PA,P. aeruginosa PAO1 [5],6.2 µM
same,MIC KP,[4],6.2 µM
"KRIVQRIKDFLR-NH2 [KR12, reference compound]",MIC EC,E. coli ATCC25922 [1],>50 µM
same,MIC KP,[4],>50 µM
CCCCCCCCCC(=O)N[C@H](CCCCN)C(=O)N[C@H](CCCNC(=N)N)C(=O)N[C@@H](C(=O)N[C@H](Cc1c[nH]c2ccccc12)C(=O)N[C@H](CCC(N)=O)C(=O)N[C@H](CCCNC(=N)N)C(=O)N[C@@H](C(=O)N[C@H](CCCCN)C(N)=O)[C@H](C)CC)[C@H](C)CC [Peptide C10-KR8d] (Decanoyl-[dK][dR][dI][dW][dQ][dR][dI][dK]-NH2),relative toxicity to HaCaT cells,HaCaT cells,slightly more toxic than C10-KR8
same,IL-10 level,[12],decrease
same,IL-17A level,[12],up-regulation
same,MCP-1/CCL2 level,[12],up-regulation
same,TNFα level,[12],decrease
same,stability to S. aureus V8 protease,S. aureus V8 protease,resistant
same,membrane permeation (propidium iodide fluorescence),S. aureus USA300 LAC [10],able to permeate the membranes
same,CFU decrease in kidney,S. aureus USA300 LAC [13],not in spleen and kidney
same,CFU decrease in spleen,S. aureus USA300 LAC [13],not in spleen and kidney
same,HC50,human red blood cells [2],300 µM
same,survival,"C57BL/6 mice; 10 mg/kg i.p., female C57BL/6 mice n=3, 5 days observation",all mice survived
same,survival,"C57BL/6 mice; 20 mg/kg i.p., female C57BL/6 mice n=3, 5 days observation",all mice survived
same,survival,"C57BL/6 mice; 40 mg/kg i.p., female C57BL/6 mice n=3, died in a day",all mice died
same,maximal tolerated dose (MTD),"C57BL/6 mice; i.p., C57BL/6 mice, 20 mg/kg or more but less than 40 mg/kg",≥ 20 mg/kg
same,MIC increase during serial passages,S. aureus USA300 LAC [11],no changes
same,Minimal inhibitory concentration (MIC),S. aureus USA300 LAC [3],3.1 µM
same,stability to fungal proteinase K,fungal proteinase K,resistant
same,MIC PA,P. aeruginosa PAO1 [5],6.2 µM
same,MIC KP,[4],25 µM
CCCCCCCC(=O)N[C@H](CCCCN)C(=O)N[C@H](CCCNC(=N)N)C(=O)N[C@@H](C(=O)N[C@H](Cc1c[nH]c2ccccc12)C(=O)N[C@H](CCC(N)=O)C(=O)N[C@H](CCCNC(=N)N)C(=O)N[C@@H](C(=O)N[C@H](CCCCN)C(=O)N[C@H](CC(=O)O)C(=O)N[C@H](Cc1ccccc1)C(N)=O)[C@H](C)CC)[C@H](C)CC [Peptide C8-KR10d] (Octanoyl-[dK][dR][dI][dW][dQ][dR][dI][dK][dD][dF]-NH2; C-terminus assumed),MIC EC,E. coli ATCC25922 [1],6.2 µM
same,MIC SA,S. aureus USA300 LAC [3],3.1 µM
same,Minimal inhibitory concentration (MIC),S. aureus USA300 LAC [3],3.1 µM
same,MIC PA,P. aeruginosa PAO1 [5],12.5 µM
same,MIC KP,[4],12.5 µM
